Folding enthalpy and Tm data for 37 sequences are collected here from the array DNA melting data of Ke et al. (doi:10.1101/2024.01.08.574731).

Data set [1] in a line: folding enthalpy; higher = less favourable; fluorescence melt of hairpins on a sequencing array, two-state fit. The following applies: sodium 0.088 M. An outline of the steps: (§1)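 On a sequenced MiSeq flow cell, library hairpins with annealed Cy3 and quencher oligos were imaged for Cy3 fluorescence in 2.5 °C steps up to 60 °C, in 50 mM Na-HEPES pH 8.0, 25 mM NaCl. Normalisation used pre-quench Cy3 and control constructs. Bootstrapped two-state fits gave melting temperature and folding enthalpy, combined by inverse variance across four replicates and with fitted temperatures raised by 9.35 °C to match UV melts.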

Data set [2] can be described thus: melting temperature; fluorescence melt of hairpins on a sequencing array, two-state fit, raised by 9.35 °C to match UV melts. The conditions noted are these: sodium 0.088 M. Summed up: as §1

GGGTGTGCGAAAGCACCC (((..(((....)))))): in data set [1], the folding enthalpy was -11.3 kcal/mol. For the same sequence, the Tm in data set [2] was found to be 56.6 °C.
Taken in the same sequence, the figures for GGGTGTGGAAACACACTC (.(((((....))))).) were -23.5 kcal/mol and 55.4 °C.
For GGGTGTGGAAACACATCC ((.((((....)))).)), the folding enthalpy in data set [1] is -26.4 kcal/mol. The Tm in data set [2] came out at 52.5 °C.
Taken in the same sequence, the figures for GGGTGTGGAAACATACCC ((((.((....)).)))) were -45.6 kcal/mol and 52.1 °C.
Taken in the same sequence, the figures for GGGTTACGAAAGTAGCCC (((.(((....))).))) were -45.7 kcal/mol and 59.6 °C.
As for GGGTTCGAAAGAAAGCCC ((((((....)))..))), in data set [1], the folding enthalpy is -16 kcal/mol. Moreover, the Tm in data set [2] was 36 °C.
Taken in the same sequence, the figures for GGGTTCGAAAGAACGCCC ((((((....)))..))) were -11.2 kcal/mol and 50 °C.
On to GGGTTCGAAAGAAGGCCC ((((((....)))..))), for which, in data set [1], the folding enthalpy was -20.7 kcal/mol. Moreover, the Tm in data set [2] was 35.6 °C.
Taken in the same sequence, the figures for GGGTTCGGAAACGAACTC (.(((((....))))).) were -23.3 kcal/mol and 53.8 °C.
For GGGTTCGGAAACGGACTC (.((.((....)).)).) the same measures were -25.9 kcal/mol and 39.1 °C.
Taken in the same sequence, the figures for GGGTTGCGAAAGCACCC (((.(((....)))))) were -23.7 kcal/mol and 62.9 °C.
As for GGGTTGCGAAAGCACCCC (((.(((....))).))), the folding enthalpy in data set [1] was -19.4 kcal/mol. In addition, the Tm in data set [2] worked out at 62.9 °C.
Turning to GGGTTGGCGAAAGCCCCC (((..(((....)))))), in data set [1], the folding enthalpy is -15.3 kcal/mol. In addition, the Tm in data set [2] turned out to be 46.3 °C.
For GGGTTGGGAAACCAGTCC ((..(((....)))..)) the same measures were -16.4 kcal/mol and 38 °C.
Taken in the same sequence, the figures for GGGTTGGGAAACCGACTC (.((.((....)).)).) were -16.3 kcal/mol and 41.2 °C.
Taken in the same sequence, the figures for GGGTTTCGAAAGAACCCC (((.(((....))).))) were -26.1 kcal/mol and 51.3 °C.
Regarding GGGTTTGGAAACAAATCC ((.((((....)))).)), the folding enthalpy in data set [1] was -39.6 kcal/mol. Besides, the Tm in data set [2] was 47.4 °C.
For GGGTTTGGAAACAAGCCC (((.(((....))).))) the same measures were -32.1 kcal/mol and 52.7 °C.
As for GGTAACGAAAGTTACC ((((((....)))))), the folding enthalpy in data set [1] was -34.7 kcal/mol. In addition, the Tm in data set [2] was 64.1 °C.
Consider GGTAACGAAAGTTGAACC ((((((....)))..))), for which the folding enthalpy in data set [1] was -14.2 kcal/mol. Besides, in data set [2], the Tm is 30.1 °C.
Taken in the same sequence, the figures for GGTAACGAAAGTTTCACC ((((((....)))..))) were -9.74 kcal/mol and 28.8 °C.
Take GGTAACGAAAGTTTTACC ((((((....)))..))): in data set [1], the folding enthalpy was -9.8 kcal/mol. The Tm in data set [2] worked out at 29.7 °C.
Regarding GGTAACGGAAACGTTATC (.(((((....))))).), the folding enthalpy in data set [1] was -24.5 kcal/mol. For the same sequence, the Tm in data set [2] was 46.4 °C.
As to GGTAACGGAAACGTTGCC ((.((((....)))).)), the folding enthalpy in data set [1] was -50.5 kcal/mol. Further, the Tm in data set [2] was determined as 53.8 °C.
Taken in the same sequence, the figures for GGTAACGGAAACGTTGTC (..((((....))))..) were -16.8 kcal/mol and 31.6 °C.
With GGTAAGGCGAAAGCCACC (((..(((....)))))), in data set [1], the folding enthalpy is -15.3 kcal/mol. Moreover, in data set [2], the Tm worked out at 43.7 °C.
Take GGTAAGGGAAACCCTACC ((((.((....)).)))): in data set [1], the folding enthalpy is -24.3 kcal/mol. Further, the Tm in data set [2] worked out at 40 °C.
For the sequence GGTAAGGGAAACCTTATC (.(((((....))))).), the folding enthalpy in data set [1] was -25.6 kcal/mol. Moreover, the Tm in data set [2] turned out to be 38.1 °C.
For GGTAATACGAAAGTAACC (((..(((....)))))) the same measures were -9.63 kcal/mol and 22.7 °C.
Taken in the same sequence, the figures for GGTAATCGAAAGATAACC (((.(((....))).))) were -26.3 kcal/mol and 41.7 °C.
For GGTAATGGAAACATTGCC ((.((((....)))).)) the same measures were -29.2 kcal/mol and 46.7 °C.
Consider GGTACAACGAAAGTTACC (((..(((....)))))), for which the folding enthalpy in data set [1] was -17.3 kcal/mol. Moreover, the Tm in data set [2] amounted to 33.3 °C.
For GGTACAGGAAACCGTACC (((((.(....).))))) the same measures were -33 kcal/mol and 47.1 °C.
Taken in the same sequence, the figures for GGTACAGGAAACTGTACC (((((((....))))))) were -44.5 kcal/mol and 59.3 °C.
For GGTACAGGAAACTGTGTC (..((((....))))..) the same measures were -17.6 kcal/mol and 28.9 °C.
Take GGTACCCGAAAGGGACC (((.(((....)))))): the folding enthalpy in data set [1] is -25.9 kcal/mol. Also, the Tm in data set [2] amounted to 54.5 °C.
Turning to GGTACCGAAAGGTAGACC ((((((....)))..))), in data set [1], the folding enthalpy is -13.2 kcal/mol. The Tm in data set [2] was 41 °C.
